Data: ChEMBL document CHEMBL3632581, “Dimers of Melampomagnolide B Exhibit Potent Anticancer Activity against Hematological and Solid Tumor Cells” (J Med Chem, 2015)

Columns and labels:
SNB-19 = test: Cytotoxicity against human SNB19 cells after 48 hrs by SRB assay; assay type: functional; settings: SNB-19, 48 h
How it was run: (§1)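 NCI-60 five-dose screen at 10−8 to 10−4 M. Cells were plated at 5,000–40,000/well in RPMI 1640 with 5% FBS and 2 mM L-glutamine, then preincubated 24 h, and time-zero plates were TCA-fixed. Compound was added from DMSO stocks and exposed 48 h at 37 °C. Cells were TCA-fixed, SRB-stained, and read at 515 nm. LC50 is the concentration halving the cell population through cell death.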

[1] = Cytotoxicity against human NCI-ADR-RES cells after 48 hrs by SRB assay; assay type: functional; how it was run: as §1
CCRF-CEM = test: Cytotoxicity against human CCRF-CEM cells after 48 hrs by SRB assay; assay type: functional; how it was run: as §1
[2] = Antileukemic activity against human AML05 cells after 24 hrs by annexin V/7-AAD staining-based flow cytometric analysis; assay type: functional, cell-based
How it was run: (§2)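 Primary AML specimens from consenting donors, isolated by Ficoll-Paque gradient and sometimes cryopreserved. Cells were held 1 h in serum-free IMDM with 20% BIT 9500, LDL and β-mercaptoethanol before drug (DMSO stock diluted in PBS, ≤0.5% DMSO final). Exposure was 24 h over 0.5-10 μM. Annexin V/7-AAD double-negative cells, normalized to vehicle, gave the EC50. Run in triplicate.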

SK-MEL-2 = test: Cytotoxicity against human SK-MEL-2 cells after 48 hrs by SRB assay; assay type: functional; settings: SK-MEL-2, 48 h; how it was run: as §1
HCC 2998 = test: Cytotoxicity against human HCC2998 cells after 48 hrs by SRB assay; assay type: functional; settings: HCC 2998, 48 h; how it was run: as §1
[3] = Antileukemic activity against human AML01 cells after 24 hrs by annexin V/7-AAD staining-based flow cytometric analysis; assay type: functional, cell-based; how it was run: as §2
A498 = test: Cytotoxicity against human A498 cells after 48 hrs by SRB assay; assay type: functional; settings: A498, 48 h; how it was run: as §1
[4] = Antileukemic activity against human AML02 cells after 24 hrs by annexin V/7-AAD staining-based flow cytometric analysis; assay type: functional, cell-based; how it was run: as §2
TK-10 = test: Cytotoxicity against human TK10 cells after 48 hrs by SRB assay; assay type: functional; settings: TK-10, 48 h
How it was run: (§3)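 NCI-60 screen: cells grown in RPMI 1640 with 5% FBS and 2 mM L-glutamine, plated at 5,000–40,000 cells/well by doubling time, and preincubated 24 h at 37 °C before drug. Drug was diluted from DMSO stock and given at five concentrations, 10−4 to 10−8 M, for 48 h. Cells fixed with cold TCA, SRB stained, OD read at 515 nm against time-zero and vehicle plates. LC50 taken as the concentration that halves cell population through cell death.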

[5] = Antileukemic activity against human AML04 cells after 24 hrs by annexin V/7-AAD staining-based flow cytometric analysis; assay type: functional, cell-based; how it was run: as §2
OVCAR-8 = test: Cytotoxicity against human OVCAR8 cells after 48 hrs by SRB assay; assay type: functional; settings: OVCAR-8, 48 h; how it was run: as §1
SW-620 = test: Cytotoxicity against human SW620 cells after 48 hrs by SRB assay; assay type: functional; settings: SW-620, 48 h; how it was run: as §3
HCT-15 = test: Cytotoxicity against human HCT15 cells after 48 hrs by SRB assay; assay type: functional; settings: HCT-15, 48 h; how it was run: as §1
PC-3 = test: Cytotoxicity against human PC3 cells after 48 hrs by SRB assay; assay type: functional; settings: PC-3, 48 h; how it was run: as §1
HT-29 = test: Cytotoxicity against human HT-29 cells after 48 hrs by SRB assay; assay type: functional; settings: HT-29, 48 h; how it was run: as §1
SF-539 = test: Cytotoxicity against human SF539 cells after 48 hrs by SRB assay; assay type: functional; settings: SF-539, 48 h; how it was run: as §1
Malme-3M = test: Cytotoxicity against human MALME-3M cells after 48 hrs by SRB assay; assay type: functional; how it was run: as §1
T47D = test: Cytotoxicity against human T47D cells after 48 hrs by SRB assay; assay type: functional; how it was run: as §3
SR = test: Cytotoxicity against human SR cells after 48 hrs by SRB assay; assay type: functional; how it was run: as §3
OVCAR-5 = test: Cytotoxicity against human OVCAR5 cells after 48 hrs by SRB assay; assay type: functional; settings: OVCAR-5, 48 h; how it was run: as §1
HCT-116 = test: Cytotoxicity against human HCT116 cells after 48 hrs by SRB assay; assay type: functional; settings: HCT-116, 48 h; how it was run: as §1
UACC-62 = test: Cytotoxicity against human UACC62 cells after 48 hrs by SRB assay; assay type: functional; settings: UACC-62, 48 h; how it was run: as §3
CAKI-1 = test: Cytotoxicity against human Caki1 cells after 48 hrs by SRB assay; assay type: functional; settings: CAKI-1, 48 h; how it was run: as §1
RPMI-8226 = test: Cytotoxicity against human RPMI8226 cells after 48 hrs by SRB assay; assay type: functional; settings: RPMI-8226, 48 h; how it was run: as §1
SNB-75 = test: Cytotoxicity against human SNB75 cells after 48 hrs by SRB assay; assay type: functional; settings: SNB-75, 48 h; how it was run: as §1
NCI-H522 = test: Cytotoxicity against human NCI-H522 cells after 48 hrs by SRB assay; assay type: functional; settings: NCI-H522, 48 h; how it was run: as §1
K562 = test: Cytotoxicity against human K562 cells after 48 hrs by SRB assay; assay type: functional; settings: K562, 48 h; how it was run: as §1
MCF7 = test: Cytotoxicity against human MCF7 cells after 48 hrs by SRB assay; assay type: functional; settings: MCF7, 48 h
How it was run: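 NCI-60 screen: cells in RPMI 1640 with 5% FBS and 2 mM L-glutamine, preincubated 24 h at 37 °C. Compound was then added for 48 h at five concentrations (10−4 to 10−8 M). Cells were fixed with cold TCA and stained with 0.4% SRB in 1% acetic acid, and OD read at 515 nm. GI50 is the concentration halving net protein increase versus control.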

NCI-H460 = test: Cytotoxicity against human NCI-H460 cells after 48 hrs by SRB assay; assay type: functional; settings: NCI-H460, 48 h; how it was run: as §1
[6] = read-out: LC50 (the source's name)

Q: Which results are given for C=C1C(=O)O[C@H]2[C@H]1CC/C(COC(=O)NCCCCCNC(=O)OC/C1=C/CC[C@@]3(C)O[C@H]3[C@H]3OC(=O)C(=C)[C@@H]3CC1)=C\CC[C@@]1(C)O[C@@H]21?
A: GI50 (SNB-19): 3.97 µM; CC50 (SNB-19; [6]): 92.5 µM; GI50 [1]: 70 µM; CC50 [1, 6]: > 100 µM; GI50 (CCRF-CEM): 0.28 µM; CC50 (CCRF-CEM; [6]): > 100 µM; EC50 [2]: 1.6 µM; GI50 (SK-MEL-2): 2.01 µM; CC50 (SK-MEL-2; [6]): 7.81 µM; GI50 (HCC 2998): 6.71 µM; CC50 (HCC 2998; [6]): 53.9 µM; EC50 [3]: 1.6 µM; GI50 (A498): 6.24 µM; CC50 (A498; [6]): 47.5 µM; EC50 [4]: 0.9 µM; GI50 (TK-10): 1.82 µM; CC50 (TK-10; [6]): 11.8 µM; EC50 [5]: 3.5 µM; GI50 (OVCAR-8): 3.27 µM; CC50 (OVCAR-8; [6]): 61 µM; GI50 (SW-620): 0.43 µM; CC50 (SW-620; [6]): 5.14 µM; GI50 (HCT-15): 6.18 µM; CC50 (HCT-15; [6]): 49.8 µM; GI50 (PC-3): 3.79 µM; LC50 (concentration killing half the cell population) (PC-3): 49.4 µM; GI50 (HT-29): 0.51 µM; CC50 (HT-29; [6]): 4.85 µM; GI50 (SF-539): 1.92 µM; CC50 (SF-539; [6]): 12.7 µM; GI50 (Malme-3M): 2.06 µM; CC50 (Malme-3M; [6]): 27.3 µM; GI50 (T47D): 1.6 µM; CC50 (T47D; [6]): > 100 µM; GI50 (SR): 0.38 µM; CC50 (SR; [6]): > 100 µM; GI50 (OVCAR-5): 1.67 µM; CC50 (OVCAR-5; [6]): 7.47 µM; GI50 (HCT-116): 0.54 µM; CC50 (HCT-116; [6]): 4.56 µM; GI50 (UACC-62): 1.41 µM; CC50 (UACC-62; [6]): 7.04 µM; GI50 (CAKI-1): 16.1 µM; CC50 (CAKI-1; [6]): 68.1 µM; GI50 (RPMI-8226): 0.78 µM; CC50 (RPMI-8226; [6]): > 100 µM; GI50 (SNB-75): 2.2 µM; CC50 (SNB-75; [6]): 33.8 µM; GI50 (NCI-H522): 0.22 µM; CC50 (NCI-H522; [6]): 0.88 µM; GI50 (K562): 0.56 µM; CC50 (K562; [6]): > 100 µM; GI50 (MCF7): 0.39 µM; CC50 (MCF7; [6]): 6.2 µM; GI50 (NCI-H460): 4.34 µM; CC50 (NCI-H460; [6]): 50.7 µM
